Variants at the floor of the assay were thinned out.
B1: tRNA (parent)
chain: GUUCCGUUGGCGUAAUGGUAACGCGUCUCCCUCCUAAGGAGAAGACUGCGGGUUCGAGUCCCGUACGGAACG

Variants of: B1
Experiment: yeast fitness relative to wild type (ratio to wild type); higher = fitter; tRNA-Arg(CCU), competitive growth, 37 C, YPD
Method in brief: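 The tRNA-Arg(CCU) gene variants were made by chemical synthesis with a 3% per-site mutation rate at 69 sites and inserted at the native genomic locus of Saccharomyces cerevisiae. After pooling, the strains were competed in YPD at 37°C for 24 hours in six parallel replicates. Gene amplicons from the start population and each end population were read by 100-nucleotide paired-end sequencing, and Darwinian fitness relative to wild type was taken from genotype frequency changes. Genotypes needed ≥ 100 starting reads, and estimates < 0.5 were set to 0.5.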

Variant	yeast fitness
GUUUCGUUGGCGUAAUGGUGACGCGUCUCCCUCCUAAGGAGAAGUCUGCGGGUUCGAGUCAUGUACGGAACG [C4U A20G A45U C61A C62U]	0.546
GUUGCGUUGGCGUAAUGGUAACGCGUCUCCCACGUAAGGACAAGACUGCGGGUUCGAGUCCCGUACGAAACG [C4G U32A C34G G41C G68A]	≤ 0.5
GUUUCGUUGGCGUGAUGGUAACGCGUCUCCCUCCUAAGGAGAAGCCUGCGGGUUCGAGUCCCGUACGGAACG [C4U A14G A45C]	0.542
GUUGCGUUGGCGUAAUGGUAACGCGUCUCCCUCCUAAGGAGAAGACUGCGGGAUCGAGUCCCCUACGGAACG [C4G U53A G63C]	≤ 0.5
GUUUCGUUGGCGUCAUGGUAACGCGUCUCCCUCCUAAGGAGAAGACUGCGGGUUUGACUCCCGUACGGAACG [C4U A14C C55U G58C]	0.595
GUUUCGUUGGCGUGAUGGUAACGCGUCUACCUCCUAAGGAGAAGACUGCGGGUUCGAGUCCCGUACGGAACG [C4U A14G C29A]	≤ 0.5
GUUUCGUUGGCGUUAUGGUAAUGCGUCUCCCUCCUAAGGUGAACACUGCGGGUUCGCGUCCCGUACGGAACG [C4U A14U C22U A40U G44C A57C]	≤ 0.5
GUUUCGUUGGCGUACUGGUAACGCGUCUCCCUCCUAAGGAAAAGACUGCGGGUUCGAGUCCCCUACGGAACG [C4U A15C G41A G63C]	≤ 0.5
GUUGCGUUGGCGUAAUGGUAACGCGUCUCCCUCCCAAGGAGAAGACUGCGGGUUAGAGUCCCGUACGGUACG [C4G U35C C55A A69U]	≤ 0.5
GUUUCGUUGGCGUGAUGGUCACGCGUCUCCCUCUUAAGGAGAAGACUGCGGGUUUGAGUCCCGUACGGAACG [C4U A14G A20C C34U C55U]	≤ 0.5
GUUUCGUUGGCGUAUUGGUAACGCGUCUCCCUCCUAAGGAGCAGACUGCGGGUUCGUGUCCCGUACGGAACG [C4U A15U A42C A57U]	≤ 0.5
GUUUCGUUGGCGUAAUGGUCACGCGUCUCCCUCCUAAGGAGAAGAUUGCGGGUUCGAGUCCCGUACGGAGCG [C4U A20C C46U A70G]	≤ 0.5
GUUUCGUUGGCGUUAUGGUACCGCGUCUCCCUCCUAAGGAGAAGCCUGCGGGUUCGAGUCCCGUACGGUACG [C4U A14U A21C A45C A69U]	≤ 0.5
GUUUCGUUGGCGUGAUGGUAACGCGUCUCCCUCCUAAGGAGAAGCCUGCGGGUUCGAGUCCCCUACGGAACG [C4U A14G A45C G63C]	≤ 0.5
GUUUCGUUGGCGUACUGGUAACGCGUCUCCCUCCUAAGGAGAAGACUGCGCGUUCGGGUCCCGUACGGAACG [C4U A15C G51C A57G]	≤ 0.5
GUUUCGUUGGCGUGAUGGUAACGCGUCUCCCUCCUAAGGAGAAGACUGCGGGUUCGAGUCCCGUACGGAUCG [C4U A14G A70U]	0.787
GUUUCGUUGGCGUGGUGGUAAUGCGUCUCCCUCCUAAGGAGAAGAUUGCGGGUUCGAGUCCCGUACGGAUCG [C4U A14G A15G C22U C46U A70U]	≤ 0.5
GUUUCGUUGGCGUAUAGGUAACCCAUCUCCCUCCUAAGGAGAAGACUGCGGGUUCGUGUCCCGUACGGUACG [C4U A15U U16A G23C G25A A57U A69U]	≤ 0.5
GUUUCGUUGGCGUAGUGGUAACGCGUCUCCCUCCUAAGGAGAAGACUGCGGGUUCGAGUCCCGUACGGAACG [C4U A15G]	0.997

Variant	yeast fitness
GUUUCGUUGGCGUAUUGGUAACGCGUCUCCCUCCUAAGGAGAAGACUGCGGGUUCGAGUCCCGUACGGAACG [C4U A15U]	0.89
GUUGCGUUGGCGUAAUGGUAACGCGCCUCCCUCCUAAGGUGAAGACUGUGGGUUCGAGUCCCGUACGGAACG [C4G U26C A40U C49U]	≤ 0.5
GUUGCGUUGGCGUAAUGGUAACGCGUCUCCCUCCUAAGGAGAAGACUGCGGGUUCGAGCCCCGUACGGCACG [C4G U59C A69C]	0.778
GUUUCGUUGGCGUAAUGGUCACGCGGCUCCCUCCUAAGGAGAAGACUGCGGGUUCGAGUCCCGUACGGAACG [C4U A20C U26G]	0.552
GUUUCGUUGGCGUUAUGGUAACGCGUCUCCCUCCUAAGGAGAAGACUGCGGGUUCGAGUCCCGUACGGAACG [C4U A14U]	0.611
GUUUCGUUGGCGUAUUGGUAACGCGUCCCCCUCCUAAGGAGAAGACUGCGGGUUCGAGUCCCGUACGGAACG [C4U A15U U28C]	0.55
GUUUCGUUGGCGUAAUGGUGACGCGUCUCCCGCCUAAGGAGACGUCUGCGGGUUCGAGUCCCGUACGGAACG [C4U A20G U32G A43C A45U]	≤ 0.5
GUUGCGUUGGCGUAAUGGUAACGCGUCUCCCUCCUAAGGAGAAGACUGCGGGUUCGAGUCCCGCACGCAACG [C4G U64C G68C]	0.632
GUUGCGUUGGCGUAAUGGUAACGCGACUCCCUCCUAAGGAGAAGACUGCGGGUUCGAGUCCCGUACGGAACG [C4G U26A]	0.796
GUUGCGUUGGCGUAAUGGUAACGCGCCUCCCUCCUAAGGAGAAGACUGCGGGUUCGAGUCCCGUACGGAACG [C4G U26C]	0.993
GUUGCGUUGGCGUAAUGGUAACGCGGCUCCCUCCUAAGGAGAAGACUGCGGGUUCGAGUCCCGUACGGAACG [C4G U26G]	0.856
GUUGCGUUGGCGUAAUGGUAACGCGUCUCCCCCCUAAGGAGAAGUCUGCGGGUUCGAGUCCCGUACGGAACG [C4G U32C A45U]	0.537
GUUGCGUUGGCGUAAUGGUAACGCGUCUCCCUCCUAAGGAGAAGACCGCGGGUUCGAGGCCCGUACGGAACG [C4G U47C U59G]	≤ 0.5
GUUUCGUUGGCGUAUUGGUAACGCGUCUCCCUCCUAAGGAGAAGACUGCGGGUUCGAGUCCCGUAUGGAACG [C4U A15U C66U]	0.649
GUUUCGUUGGCGUAUUGGUAACGCGUCCCCCUCCUAAGGAGAAGACUGCGGGUUCGGGUCCCGUACGGAACG [C4U A15U U28C A57G]	≤ 0.5
GUUUCGUUGGCGUAAUGGUCACGCGUCUCCCUCGUGAGGAGAAGACUGCGGGUUCGAGUCCCGUUCGGAACG [C4U A20C C34G A36G A65U]	≤ 0.5
GUUUCGUUGGCGUAAUGGUGACGCGUCUCCCUCCUAAGGAGAAGACUGCGGGUUCGAGUCCCGUACGGAACG [C4U A20G]	0.979
GUUUCGUUGGCGUGAUGGUAACGCGUCUCCCUCAUAAGGAGAAGACUGCGGGUUCGAGUCCCGUACGGAACG [C4U A14G C34A]	≤ 0.5
GUUUCGUUGGCGUAUUGGUCACACGUCUCCCUCCUAAGGAGAAGACUGCCGGUUCGAGUCCCGUACGGAACG [C4U A15U A20C G23A G50C]	≤ 0.5

Reference: the RNAGym collection of RNA variant scans (doi:10.1126/science.aae0568)
